As usually defined, the half-life is the time in which the quantity being followed falls by half. Low readings indicate fast loss, high ones slow loss.

The text below walks through data of ChEMBL document CHEMBL3992563, “Piperazines as nootropic agents: New derivatives of the potent cognition-enhancer DM235 carrying hydrophilic substituents” (Bioorg Med Chem, 2017).

In series [1] the test system is Mus musculus. The series can be described thus: Toxicity in sc dosed CD-1 albino mouse assessed as gross behavior abnormality at cognition enhancing MED. The class given is organism-based. The note with it: in vivo.
In series [2] the test system is Mus musculus. The series can be described thus: Cognition enhancing effect in sc dosed CD-1 albino mouse assessed as reversal of scopolamine-induced amnesia by measuring difference between training session and retention session time at MED treated 20 mins prior to training session followed by scopolamine challenge immediately after training session by passive avoidance test. The class given is functional. In outline:
(§1)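 Mouse passive-avoidance test using a modified Jarvik–Kopp protocol. Drug in saline with 10% DMSO, given s.c. 20 min before training in a 1:10 dilution series up to 10 mg/kg. Scopolamine 1.5 mg/kg i.p. given right after the punishment/training session. Saline controls got an extra saline injection. Each value is the mean of 12–14 mice; the read-out is minimal effective dose.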

Series [3] relates to Mus musculus. The series can be described thus: Cognition enhancing effect in sc dosed CD-1 albino mouse assessed as reversal of scopolamine-induced amnesia treated 20 mins prior to training session followed by scopolamine challenge immediately after training session by passive avoidance test. As to conditions: CD-1, sc, read-out: MED. The class given is functional. In outline: as §1

The test system of series [4] is Mus musculus. The series can be described thus: Toxicity in sc dosed CD-1 albino mouse assessed as effect on spontaneous motility at cognition enhancing MED by hole-board test. It is filed as organism-based. As to conditions: in vivo.
Series [5] concerns Mus musculus. Kind of series: Potency index, ratio of piracetam MED to compound MED for cognition enhancing effect in sc dosed CD-1 albino mouse. The class given is functional.
A short description of series [6]: Half life in Sprague-Dawley rat plasma at 1 uM by LC-MS/MS analysis. It is filed as ADME, cell-free. In outline:
(§2)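 Analyte at 1 µM final in PBS or in plasma from male Sprague-Dawley rats (plasma stored at −80 °C), incubated at 37 °C. Sampled in triplicate at 0, 30, 60 and 120 min, then internal standard added. Quantified by ESI-positive LC-MS/MS in MRM mode (C18 column, formic acid/acetonitrile gradient) against calibration from 0–1.00 µM. Enalapril checked plasma hydrolytic activity; t1/2 extrapolated from concentration-time curves.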

Series [7] concerns Mus musculus. The series can be described thus: Toxicity in sc dosed CD-1 albino mouse assessed as effect on motor co-ordination at cognition enhancing MED by rota rod test. The class given is organism-based. As to conditions: in vivo. On the technique in general: In the rotarod test animals must keep their balance on a rotating rod.
Series [8] concerns Plasma. Kind of series: Drug level in Sprague-Dawley rat plasma treated with (4-Acetyl-1-(4-fluorophenylsulfonyl)piperazin-2-yl)methyl acetate at 1 uM after 60 mins by LC-MS/MS analysis. It is filed as ADME, cell-free. The note with it: 1 h. In a few lines: as §2
The nature of series [9]: Half life in PBS at 1 uM by LC-MS/MS analysis. It is filed as physicochemical. In a few lines:
as §2

The test system of series [10] is Plasma. Kind of series: Drug level in Sprague-Dawley rat plasma treated with (1-Benzoyl-4-propionylpiperazin-2-yl)methyl acetate at 1 uM after 60 mins by LC-MS/MS analysis. The note with it: 1 h. The class given is ADME, cell-free. In outline: as §2
Series [11] deals with Plasma. Kind of series: Drug level in Sprague-Dawley rat plasma treated with (1-Acetyl-4-(4-fluorophenylsulfonyl)piperazin-2-yl)methyl acetate at 1 uM after 60 mins by LC-MS/MS analysis. The class given is ADME, cell-free. The note with it: 1 h. In outline: as §2

On to `CC(=O)N1CCN(S(=O)(=O)c2ccc(F)cc2)C(CO)C1` (configuration not stated), for which the Activity entry in the series with Mus musculus [1], with Mus musculus [4] and in the series on Mus musculus [7] was “Non-Toxic” each time. In addition, the Time in the series with Mus musculus [2] is 66.2 s. Moreover, the minimal effective dose in the series with Mus musculus [3] came out at 1 mg/kg. Besides, the Ratio in the series with Mus musculus [5] is given as 3 - 300. The half-life at 1 µM in series [6] and in [9] was at least 4 h each time. In addition, the Drug metabolism entry in the series on Plasma [8] was “Metabolite_Detected”.

For `CCC(=O)N1CCN(C(=O)c2ccccc2)C(CO)C1` (configuration not stated), the Activity entry in the series with Mus musculus [1], in the series on Mus musculus [4] and in the series with Mus musculus [7] was “Non-Toxic” in each case. Moreover, the Time with Mus musculus [2] was found to be 52.6 s. In addition, the minimal effective dose with Mus musculus [3] was determined as 0.1 mg/kg. For the same compound, the Ratio in the series with Mus musculus [5] is reported as 3 - 300. The half-life at 1 µM in [6] and in series [9] was at least 4 h throughout. For the same compound, in the series on Plasma [10], the Drug metabolism result is given as “Metabolite_Detected”.

Consider `CC(=O)N1CCN(S(=O)(=O)c2ccc(F)cc2)CC1CO` (configuration not stated), for which the Activity entry in the series on Mus musculus [1], in the series on Mus musculus [4] and with Mus musculus [7] was “Non-Toxic” in each case. Further, in the series on Mus musculus [2], the Time is on record as 48 s. Moreover, the minimal effective dose with Mus musculus [3] worked out at 10 mg/kg. For the same compound, the Ratio in the series with Mus musculus [5] is 3 - 300. The half-life at 1 µM in series [6] and in [9] was at least 4 h in each case. In addition, the Drug metabolism entry with Plasma [11] was “Metabolite_Detected”.
